In series [1] the target is Human immunodeficiency virus type 1 reverse transcriptase (Human immunodeficiency virus 1, UniProt Q72547). Briefly: Inhibition of HIV1 reverse transcriptase assessed as inhibition of biotinylated dUTP incorporation after 1 hr by ELISA. In a few lines: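 Recombinant HIV-1 RT kit (colorimetric ELISA). Poly(A)·oligo(dT)₁₅ template/primer with DIG-dUTP, biotin-dUTP and dTTP, ±inhibitor, 1 h at 37 °C. Product captured on streptavidin plate (1 h, 37 °C), then anti-DIG-POD (1 h, 37 °C), ABTS developed at 25 °C, A405 read. IC₅₀ = concentration inhibiting biotin-dUTP incorporation by 50%.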

Series [2] in a line: Selectivity index, ratio of CC50 for human MT4 cells to EC50 for HIV2 ROD. The format is toxicity, cell-based. As to conditions: read-out: Ratio CC50/EC50. In a few lines:
(§1)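 Selectivity index is CC₅₀/EC₅₀. Both values come from the same MTT assay in MT-4 cells: mock-infected and virus-infected (100-300 CCID₅₀) wells were run in parallel and read at day 5.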

Series [3] can be described thus: Selectivity index, ratio of CC50 for human MT4 cells to EC50 for HIV1 RES056. Conditions: read-out: Ratio CC50/EC50. The format is toxicity, cell-based. In a few lines:
as §1

Series [4] relates to Human immunodeficiency virus 2. Briefly: Antiviral activity against HIV2 ROD infected in human MT4 cells assessed as protection against virus-induced cytopathic effect after 5 days by MTT assay. Conditions: Human immunodeficiency virus 2, ISOLATE ROD, MT4, 120 h. The format is functional, organism-based. In a few lines: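 MT-4 cells resuspended at 6 × 10⁵ cells/mL after centrifugation at 200 g for 5 min. HIV-2 (ROD) added at 100-300 CCID₅₀. Test compound given as serial five-fold dilutions, triplicate wells. Viability of infected cells measured spectrophotometrically by MTT after 5 days. EC₅₀ = concentration giving 50% protection against viral cytopathic effect.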

The nature of series [5]: Selectivity index, ratio of CC50 for human MT4 cells to EC50 for HIV1 3B. The format is toxicity, cell-based. As to conditions: read-out: Ratio CC50/EC50. In a few lines: as §1
Series [6] in a line: Cytotoxicity against human MT4 cells after 5 days by MTT assay. The series is classed as cell-based. In a few lines: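 Exponentially growing MT-4 cells resuspended at 6 × 10⁵ cells/mL and exposed to serial five-fold compound dilutions in triplicate, mock-infected alongside infected wells. Viability read by MTT assay at day 5. CC₅₀ = concentration reducing mock-infected cell viability by 50%.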

For series [7], the system named is Human immunodeficiency virus 1. Briefly: Antiviral activity against HIV1 RES056 harboring reverse transcriptase K103N/Y181C double mutant infected in human MT4 cells assessed as protection against virus-induced cytopathic effect after 5 days by MTT assay. The series is classed as functional, organism-based. Conditions: Human immunodeficiency virus 1, RES056, MT4, 120 h. In a few lines: (§2)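 MT-4 cells, growing exponentially, were spun and resuspended at 6 × 10⁵ cells/mL. They were infected at the start together with compound, given as serial five-fold dilutions in triplicate wells, with mock-infected wells run in parallel. Viability was read by MTT after 5 days. EC₅₀ is the concentration giving 50% protection against viral cytopathic effect.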

In series [8] the test system is Human immunodeficiency virus 1. Briefly: Antiviral activity against HIV1 3B harboring wild type reverse transcriptase infected in human MT4 cells assessed as protection against virus-induced cytopathic effect after 5 days by MTT assay. The series is classed as functional, organism-based. Conditions: Human immunodeficiency virus 1, 3B, MT4, 120 h. In a few lines:
as §2

Series [9] concerns Human immunodeficiency virus 1. Briefly: Antiviral activity against HIV1 harboring reverse transcriptase K101N/Y181C double mutant infected in human MT4 cells. The format is functional, organism-based. Conditions: Human immunodeficiency virus 1, MT4.
Series [10] has as its system Human immunodeficiency virus 1. Briefly: Antiviral activity against HIV1 harboring reverse transcriptase Y181C mutant infected in human MT4 cells. The format is functional, organism-based. Conditions: Human immunodeficiency virus 1, MT4.
Series [11] relates to Human immunodeficiency virus 1. Briefly: Antiviral activity against HIV1 harboring reverse transcriptase K101N mutant infected in human MT4 cells. The format is functional, organism-based. As to conditions: Human immunodeficiency virus 1, MT4.
The test system of series [12] is Human immunodeficiency virus 1. Briefly: Antiviral activity against HIV1 harboring wild type reverse transcriptase infected in human MT4 cells. The format is functional, organism-based. As to conditions: Human immunodeficiency virus 1, MT4.

`Cc1cc(C)c(Oc2cc(Nc3ccc(C#N)cc3)[nH]c(=O)c2)c(C)c1`: in series [1], the IC50 was 39000 nM. In addition, the selectivity ratio in [2] was less than 1; in series [3], less than 1; in series [5] it was 87. Moreover, the half-maximal effective concentration (EC50) in [4] was greater than 32000 nM; in series [7], greater than 32000 nM; in series [8], 370 nM. This molecule also had a CC50 at 120 h in [6] of 32000 nM.

Regarding `Cc1cc(C)cc(Oc2c(CSCc3ccco3)c(C)[nH]c(=O)c2I)c1`, the EC50 in series [9] came to 4 nM; in series [10], 5 nM; in series [11], 1 nM; in series [12] it was 2 nM.

In the case of `Cc1cc(/C=C/C#N)cc(C)c1Nc1ccnc(Nc2ccc(C#N)cc2)n1` [RILPIVIRINE], the concentration for a half-maximal effect (EC50) in [11] came out at 0.3 nM.

Turning to `Cc1cc(C#N)cc(C)c1Oc1nc(Nc2ccc(C#N)cc2)nc(N)c1Br` [ETRAVIRINE], the values for the concentration giving a half-maximal response (EC50) in series [9] and in [11] were 4.3 nM and 1.2 nM, respectively.

`Cc1cc(C#N)cc(C)c1Oc1cc(Nc2ccc(C#N)cc2)[nH]c(=O)c1`: in series [1], the IC50 turned out to be 5200 nM. Moreover, the selectivity ratio was less than 1 in series [2], less than 1 in [3] and 166 in series [5]. Also, the 50% effective concentration (EC50) in [4] is greater than 25000 nM; in series [7], greater than 25000 nM; in [8], 150 nM. Further, half-maximal cytotoxicity in series [6] (CC50 at 120 h) was put at 25000 nM.

For the molecule `Cc1cc(C)c(Oc2cc(Nc3ccc(C#N)cc3)[nH]c(=O)c2I)c(C)c1`, the selectivity ratio in series [2] is less than 1; in series [3], less than 1; in [5], 6. Moreover, the EC50 in [4] was greater than 34000 nM; in [7] it was greater than 34000 nM; in series [8], 5600 nM. The molecule further registered a CC50 at 120 h in series [6] of 34000 nM.
